Test results: ChEMBL document CHEMBL1127413, “Cephem sulfones as inactivators of human leukocyte elastase. 5. 7 alpha-Methoxy- and 7 alpha-chloro-1,1-dioxocephem 4-ketones” (J Med Chem, 1994)

Assays:
[1] = Chemical stability (T1/2 at pH 7.4); assay type: physicochemical; details: buffer
Neutrophil elastase = biological target: T1, Neutrophil elastase (Homo sapiens, UniProt P08246); test: Inhibition constant (steady state) against Human Leukocyte Elastase (HLE)
T1 sequence (P08246 whole entry): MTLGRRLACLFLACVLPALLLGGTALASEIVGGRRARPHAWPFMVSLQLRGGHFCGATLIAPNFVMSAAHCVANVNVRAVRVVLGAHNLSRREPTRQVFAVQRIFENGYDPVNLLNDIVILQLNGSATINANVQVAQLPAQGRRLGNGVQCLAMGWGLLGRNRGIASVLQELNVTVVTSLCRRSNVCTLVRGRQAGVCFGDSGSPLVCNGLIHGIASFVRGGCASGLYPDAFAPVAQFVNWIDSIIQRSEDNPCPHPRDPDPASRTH
How it was run: (§1)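 HLE from human sputum, active-site titrated with MeO-Suc-Ala-Ala-Pro-Val-CH2Cl; 1–3 nM active enzyme. […] Substrate and inhibitor concentrations varied to derive kon and Ki(ss).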

[2] = biological target: T2, Neutrophil elastase (Homo sapiens) (UniProt P08246); test: Tested for the rate constant against Human Leukocyte Elastase (HLE) inactivation; how it was run: as §1
T2 sequence (whole entry): T1 sequence (P08246 whole entry)

[3] = biological target: T2, Neutrophil elastase (Homo sapiens); test: Tested for inhibition of Human Leukocyte Elastase (HLE) in living polymorphonuclear leukocytes; assay type: cell-based; set-up: scale not given: the % may be the effect or the level left
How it was run: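 Human PMNs from citrated venous blood, 5 × 10^6 cells/mL, exposed to inhibitor (10 μg per mL, in DMSO) for 15 min at 37 °C, then washed three times. Stimulated with cytochalasin B for 5 min, then fMLP for 15 min. Supernatant elastase assayed with N-acetyl-Ala-Ala-Pro-Ala-7-(4-methyl)coumarylamide, 6 h at 25 °C, fluorescence read; DMSO-only controls.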

half-life [1] [h] | Ki ss (Neutrophil elastase) [nM] | k on [2] [M⁻¹ s⁻¹] | Activity [3] [%] | Structure (SMILES)
2.3 | 130 |  |  | CC1=C(C(=O)c2ccccc2)N2C(=O)[C@H](Cl)C2S(=O)(=O)C1 (some centres not stated)
3 | 7 |  |  | Cn1nnnc1SCC1=C(C(=O)C(C)(C)C)N2C(=O)[C@H](Cl)C2S(=O)(=O)C1 (some centres not stated)
1.5 | 12 |  |  | CC(=O)OCC1=C(C(=O)c2ccccc2)N2C(=O)[C@H](Cl)C2S(=O)(=O)C1 (some centres not stated)
0.2 | 100 |  |  | CC(=O)OCC1=C(C(=O)Cc2ccccc2)N2C(=O)[C@H](Cl)C2S(=O)(=O)C1 (some centres not stated)
1400 | 55 |  |  | CO[C@H]1C(=O)N2C(C(=O)c3ccccc3)=C(CSc3nnnn3C)[C@@H](Sc3nnnn3C)S(=O)(=O)C12 (some centres not stated)
33 | < 2 |  |  | CO[C@H]1C(=O)N2C(C(=O)C(C)(C)C)=C(C)[C@@H](OC(=O)c3ccc4ccccc4c3)S(=O)(=O)C12 (some centres not stated)
1.2 | < 2 |  |  | CO[C@H]1C(=O)N2C(C(=O)C(C)(C)C)=C(COC(=O)c3ccccc3)[C@@H](OC(=O)c3ccccc3)S(=O)(=O)C12 (some centres not stated)
3.9 | 4 |  |  | CC(=O)OCC1=C(C(=O)C(C)(C)C)N2C(=O)[C@H](Cl)C2S(=O)(=O)C1 (some centres not stated)
106 | 1300 |  |  | CO[C@H]1C(=O)N2C(C(=O)C(C)(C)C)=C(C)CS(=O)(=O)C12 (some centres not stated)
10 | 6 |  |  | CO[C@H]1C(=O)N2C(C(=O)C(C)(C)C)=C(COC(C)=O)[C@@H](Sc3nnnn3C)S(=O)(=O)C12 (some centres not stated)
0.9 | 12 |  |  | COC(=O)C1=C(COC(C)=O)CS(=O)(=O)C2[C@@H](Cl)C(=O)N12 (some centres not stated)
5.1 | 100 |  |  | CO[C@H]1C(=O)N2C(C(=O)OC(C)(C)C)=C(CSc3ccccn3)CS(=O)(=O)C12 (some centres not stated)
31 | 93 |  |  | CO[C@H]1C(=O)N2C(C(=O)C(C)(C)C)=C(CSc3nnnn3C)[C@@H](Sc3nnnn3C)S(=O)(=O)C12 (some centres not stated)
7.5 | 2 |  |  | CO[C@H]1C(=O)N2C(C(=O)C(C)(C)C)=C(C)[C@@H](OC(=O)c3ccc(CSc4nc(=O)c(=O)[nH]n4C)cc3)S(=O)(=O)C12 (some centres not stated)
3.8 | 13 |  |  | CO[C@H]1C(=O)N2C(C(=O)OC(C)(C)C)=C(CSc3nnnn3C)CS(=O)(=O)C12 (some centres not stated)
< 0.5 | 600 |  |  | CO[C@H]1C(=O)N2C(C(=O)C(C)(C)C)=C(C)[C@@H](OC=O)S(=O)(=O)C12 (some centres not stated)
14 | 11 |  |  | CO[C@H]1C(=O)N2C(C(=O)C(C)(C)C)=C(COC(C)=O)CS(=O)(=O)C12 (some centres not stated)
4.1 | 270 |  |  | CC1=C(C(=O)c2ccccc2)N2C(=O)[C@H](Cl)C2S(=O)(=O)[C@@H]1Sc1nnnn1C (some centres not stated)
4.1 | 180 |  |  | CO[C@H]1C(=O)N2C(C(=O)OC(C)(C)C)=C(C)[C@@H](Sc3ccccn3)S(=O)(=O)C12 (some centres not stated)
10 | 20 |  |  | CO[C@H]1C(=O)N2C(C(=O)C(C)(C)C)=C(C)[C@@H](S(=O)(=O)c3ccccc3)S(=O)(=O)C12 (some centres not stated)
21 | 26 |  |  | CO[C@H]1C(=O)N2C(C(=O)C(C)(C)C)=C(C)[C@@H](Sc3nc(=O)c(=O)[nH]n3C)S(=O)(=O)C12 (some centres not stated)
27 | 12 |  |  | CO[C@H]1C(=O)N2C(C(=O)C(C)(C)C)=C(C)[C@@H](Sc3nnc(C)s3)S(=O)(=O)C12 (some centres not stated)

half-life [1] [h] | Ki ss (Neutrophil elastase) [nM] | k on [2] [M⁻¹ s⁻¹] | Activity [3] [%] | Structure (SMILES)
24 | 34 |  |  | CO[C@H]1C(=O)N2C(C(=O)C(C)(C)C)=C(CSc3nnnn3C)CS(=O)(=O)C12 (some centres not stated)
54 | < 2 |  |  | CO[C@H]1C(=O)N2C(C(=O)C(C)(C)C)=C(C)[C@@H](OC(=O)C(C)(C)C)S(=O)(=O)C12 (some centres not stated)
26 | 2700 |  |  | CO[C@H]1C(=O)N2C(C(=O)c3ccccc3)=C(C)CS(=O)(=O)C12 (some centres not stated)
13 | < 2 |  |  | CO[C@H]1C(=O)N2C(C(=O)C(C)(C)C)=C(C)[C@@H](OC(=O)CCC(=O)c3ccccc3)S(=O)(=O)C12 (some centres not stated)
18 | 200 | 1800 |  | CO[C@H]1C(=O)N2C(C(=O)N3CCC[C@H]3C(=O)O)=C(COC(C)=O)CS(=O)(=O)C12 (some centres not stated)
24 | 10 |  |  | CO[C@H]1C(=O)N2C(C(=O)C(C)(C)C)=C(C)[C@@H](Sc3ccccn3)S(=O)(=O)C12 (some centres not stated)
10 |  |  |  | CC(=O)CCC1=C(COC(C)=O)CS(=O)(=O)C2[C@@H](Cl)C(=O)N12 (some centres not stated)
3.2 | 300 |  |  | CC1=C(C(=O)C(C)(C)C)N2C(=O)[C@H](Cl)C2S(=O)(=O)[C@@H]1Sc1nnnn1C (some centres not stated)
0.7 | < 2 |  |  | CO[C@H]1C(=O)N2C(C(=O)C(C)(C)C)=C(CSc3nnnn3C)[C@@H](OC(=O)c3ccccc3)S(=O)(=O)C12 (some centres not stated)
 |  |  | 8 | CO[C@H]1C(=O)N2C(C(=O)SCC(NC(=O)OC(C)(C)C)C(=O)OC(c3ccccc3)c3ccccc3)=C(CSc3nnnn3C)CS(=O)(=O)[C@H]12 (some centres not stated)
25 | 75 |  |  | CO[C@H]1C(=O)N2C(C(=O)N3CCCC3)=C(CSc3nc(=O)c(=O)[nH]n3C)CS(=O)(=O)C12 (some centres not stated)
16 | 27 |  |  | CO[C@H]1C(=O)N2C(C(=O)C(C)(C)C)=C(CSc3nc(=O)c(=O)[nH]n3C)CS(=O)(=O)C12 (some centres not stated)
18 | 8 |  |  | CO[C@H]1C(=O)N2C(C(=O)C(C)(C)C)=C(C)[C@@H](Sc3nnnn3C)S(=O)(=O)C12 (some centres not stated)
5.6 | 380 |  |  | CC1=C(C(=O)C(C)(C)C)N2C(=O)[C@H](Cl)C2S(=O)(=O)C1 (some centres not stated)
6.9 | 170 |  |  | COCC1=C(C(=O)C(C)(C)C)N2C(=O)[C@H](Cl)C2S(=O)(=O)C1 (some centres not stated)
1.1 | 11 |  |  | CCC(=O)C1=C(COC(C)=O)CS(=O)(=O)C2[C@@H](Cl)C(=O)N12 (some centres not stated)
6.3 | 4 |  |  | CO[C@H]1C(=O)N2C(C(=O)C(C)(C)C)=C(C)[C@@H](OC(C)=O)S(=O)(=O)C12 (some centres not stated)
17 | 110 |  |  | CO[C@H]1C(=O)N2C(C(=O)c3ccccc3)=C(CSc3nnnn3C)CS(=O)(=O)C12 (some centres not stated)
1.8 | 140 |  |  | CC(=O)OCC1=C(C(=O)C(C)(C)C)N2C(=O)[C@H](Cl)C2S(=O)(=O)[C@@H]1Sc1nnnn1C (some centres not stated)
200 | 1400 |  |  | CO[C@H]1C(=O)N2C(C(=O)c3ccccc3)=C(C)[C@@H](Sc3nnnn3C)S(=O)(=O)C12 (some centres not stated)
24 | < 2 |  |  | CO[C@H]1C(=O)N2C(C(=O)C(C)(C)C)=C(C)[C@@H](OC(=O)c3ccccc3)S(=O)(=O)C12 (some centres not stated)
28 | 12 |  |  | CO[C@H]1C(=O)N2C(C(=O)C(C)(C)C)=C(CSc3ccccn3)CS(=O)(=O)C12 (some centres not stated)
